The species named for assay [1] is Rattus norvegicus. Kind of assay: Alpha-adrenolytic activity (pA2) on the descending thoracic branch of the rat aorta. It is filed as functional. In a few lines: (§1)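 Rat aortic strips held at 2 g resting tension, left about 2 h to stabilize; antagonist put in the bath 30 min before agonist challenge. pA2 by Arunlakshana–Schild analysis as developed by Miesch et al.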

The test system of assay [2] is Canis familiaris. Nature of the assay: In vivo percent coronary flow in Mongrel dogs after administration at 3 mg/Kg (iv). It is filed as functional, Canis lupus familiaris. In a few lines: (§2)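 Overnight-fasted mongrel dogs of either sex (15–25 kg), pentobarbital 25 mg/kg iv (maintenance 1 mg/kg iv) plus levopromazine 0.5 mg/kg im. Femoral-vein injections at 0.3–1 and 3 mg/kg; coronary flow increase given as percent of the period before the 3 mg/kg injection.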

The species named for assay [3] is Sus scrofa. Nature of the assay: Antagonism of calcium-induced contraction of a depolarized coronary in pig. It counts as functional. Also on record: unit not given beside the values. In short, it runs like this: (§3)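 Helical pig coronary strips (2–2.5 cm long, 3–4 mm wide) at 0.5 g resting tension in modified Krebs-Henseleit (1.25 mmol/L CaCl2), depolarized, contracted with calcium. Antagonist added 30 min beforehand. Result as pA2 (Arunlakshana–Schild) or pD2' (Ariens–Van Rossum, for noncompetitive antagonism).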

The species entered for assay [4] is Rattus norvegicus. Kind of assay: Alpha-adrenolytic activity on the descending thoracic branch of the rat aorta. It counts as functional. In a few lines:
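Isolated aorta preparation set at 2 g resting tension and stabilized about 2 h. Antagonist was added to the bath 30 min before the assay. Competitive antagonism was expressed as pA2 (Arunlakshana–Schild method). Noncompetitive antagonism was expressed as pD2' (Ariens–Van Rossum calculation).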

The species entered for assay [5] is Rattus norvegicus. Nature of the assay: Alpha-adrenolytic activity (pA2) on the descending thoracic branch of the rat aorta; Insoluble. It counts as functional, organism-based. In a few lines: as §1
For assay [6], the system named is Canis familiaris. Nature of the assay: In vivo percent coronary flow in Mongrel dogs after administering 3 mg/Kg (iv) of the compound; Insoluble. It is filed as functional, organism-based. Particulars: Canis lupus familiaris. In short, it runs like this: as §2
The species named for assay [7] is Sus scrofa. Kind of assay: Antagonism of calcium-induced contraction on the depolarized coronary of pig; Insoluble. It is filed as functional, organism-based. In a few lines: as §3

In the assay filed under Rattus norvegicus [1], `O=[N+]([O-])O.c1ccc(C(CNC2CCCC2)C2CCCCC2)cc1` (stereo not given) showed an Alpha-adrenolytic activity of 5.9. Further, the Coronary flow in the assay with Canis familiaris [2] came to 38.5. For the same compound, the “Ca2+ antagonism” value in the assay listed under Sus scrofa [3] is recorded as 6.2.

Turning to `CC(Cc1ccccc1)NCCC(C1CCCCC1)C1CCCCC1.O=C(O)/C=C\C(=O)O` (stereo not given), the Alpha-adrenolytic activity in the assay filed under Rattus norvegicus [1] is listed as below 5. The compound further came in with a Coronary flow with Canis familiaris [2] of 42. Further, the “Ca2+ antagonism” value in the assay filed under Sus scrofa [3] stood at 5.2.

The compound `C1CCC(NCCCC(C2CCCCC2)C2CCCCC2)CC1.Cl` returned an Alpha-adrenolytic activity in the assay listed under Rattus norvegicus [1] of 6.05. In addition, the Coronary flow in the assay with Canis familiaris [2] is recorded as 95.5. Further, the “Ca2+ antagonism” value in the assay listed under Sus scrofa [3] came out at 4.6.

In the assay listed under Rattus norvegicus [4], `COc1ccc(CC(C)NCC(c2ccccc2)C2CCCCC2)cc1.O=C(O)/C=C\C(=O)O` (stereo not given) registered an Alpha-adrenolytic activity of 6. For the same compound, the Coronary flow with Canis familiaris [2] is given as 100.5. Moreover, in the assay listed under Sus scrofa [3], the “Ca2+ antagonism” value was 5.1.

Turning to `CC(CCc1ccccc1)NCC(c1ccccc1)C1CCCCC1.O=C(O)/C=C\C(=O)O` (stereo not given), the Alpha-adrenolytic activity in the assay filed under Rattus norvegicus [1] was determined as 7.6. The compound also returned a Coronary flow with Canis familiaris [2] of 71.5. Also, the “Ca2+ antagonism” value in the assay listed under Sus scrofa [3] was 6.1.

Compound `C1CCC(NCCC23CC4CC(CC(C4)C2)C3)CC1.O=C(O)/C=C\C(=O)O` had an Alpha-adrenolytic activity in the assay filed under Rattus norvegicus [1] of 6.75. This compound displayed a Coronary flow in the assay with Canis familiaris [2] of 99. Further, the “Ca2+ antagonism” value in the assay filed under Sus scrofa [3] is given as 4.7.

`Cl.c1ccc(C(CCNC2CCCCC2)C2CCCCC2)cc1` (stereo not given): in the assay listed under Rattus norvegicus [1], the Alpha-adrenolytic activity came out at 6.8. For the same compound, the Coronary flow in the assay on Canis familiaris [2] came to 156. In addition, in the assay listed under Sus scrofa [3], the “Ca2+ antagonism” value is 5.8.

`CC(Cc1ccccc1)NCCC12CC3CC(CC(C3)C1)C2.O=C(O)/C=C\C(=O)O` (stereo not given) gave an Alpha-adrenolytic activity in the assay listed under Rattus norvegicus [1] of 7.3. This compound yielded a Coronary flow with Canis familiaris [2] of 146. In addition, the “Ca2+ antagonism” value in the assay listed under Sus scrofa [3] came out at 4.85.

On to `CC(CCc1ccccc1)NCCC12CC3CC(CC(C3)C1)C2.O=C(O)/C=C\C(=O)O` (stereo not given), for which the Alpha-adrenolytic activity in the assay filed under Rattus norvegicus [1] is recorded as 7.15. Further, the Coronary flow in the assay on Canis familiaris [2] turned out to be 215. Moreover, in the assay listed under Sus scrofa [3], the “Ca2+ antagonism” value was 5.1.

For `COc1ccc(CCNCCC(C2CCCCC2)C2CCCCC2)cc1OC.O=C(O)/C=C\C(=O)O`, the Alpha-adrenolytic activity in the assay filed under Rattus norvegicus [4] was found to be 6.3. This compound also gave a Coronary flow in the assay on Canis familiaris [2] of 44.5. Besides, in the assay filed under Sus scrofa [3], the “Ca2+ antagonism” value was 4.1.

For `Cl.Oc1ccc(C(CNC2CCCCC2)C2CCCCC2)cc1` (stereo not given), the Alpha-adrenolytic activity in the assay filed under Rattus norvegicus [4] worked out at 7.1. Further, the Coronary flow in the assay on Canis familiaris [2] is 133.5. For the same compound, the “Ca2+ antagonism” value in the assay listed under Sus scrofa [3] stood at 4.5.

`C1CCC(NC(C2CCCCC2)C2CCCCC2)CC1.Cl`: the Alpha-adrenolytic activity in the assay listed under Rattus norvegicus [1] amounted to 6.2. In the assay with Canis familiaris [2], this compound gave a Coronary flow of 194. The “Ca2+ antagonism” value in the assay filed under Sus scrofa [3] stood at 5.45.

Turning to `COc1ccc(CCNCC(c2ccccc2)C2CCCCC2)cc1OC.O=C(O)/C=C\C(=O)O` (stereo not given), the Alpha-adrenolytic activity in the assay listed under Rattus norvegicus [4] turned out to be 7.25. In the assay on Canis familiaris [2], this compound returned a Coronary flow of 73. Also, the “Ca2+ antagonism” value in the assay filed under Sus scrofa [3] was 3.6.

In the assay listed under Rattus norvegicus [1], `CC(C)(C)NCC(c1ccccc1)C1CCCCC1.Cl` (stereo not given) yielded an Alpha-adrenolytic activity of 7.25. The same compound registered a Coronary flow with Canis familiaris [2] of 104.5. For the same compound, the “Ca2+ antagonism” value in the assay listed under Sus scrofa [3] was below 4.5.

The compound `CC(Cc1ccccc1)NCC(c1ccccc1)C1CCCCC1.O=C(O)/C=C\C(=O)O` (stereo not given) showed an Alpha-adrenolytic activity in the assay filed under Rattus norvegicus [1] of 6.9. This compound also yielded a Coronary flow in the assay on Canis familiaris [2] of 157. In the assay filed under Sus scrofa [3], the “Ca2+ antagonism” value was found to be 6.2.

In the assay listed under Rattus norvegicus [1], `CN1CCCCC1CC(C1CCCCC1)C1CCCCC1` (stereo not given) displayed an Alpha-adrenolytic activity of 6.9. In the assay with Canis familiaris [2], this compound yielded a Coronary flow of 135. Also, in the assay filed under Sus scrofa [3], the “Ca2+ antagonism” value was found to be 5.3.

Take `O=[N+]([O-])O.c1ccc(C(CNC2CCCCC2)C2CCCCC2)cc1` (stereo not given): in the assay listed under Rattus norvegicus [1], the Alpha-adrenolytic activity was 7.9. Also, the Coronary flow with Canis familiaris [2] is 62. Besides, in the assay listed under Sus scrofa [3], the “Ca2+ antagonism” value was 4.6.

Turning to `CN(CCC(C1CCCCC1)C1CCCCC1)C1CCCCC1.O=C(O)/C=C\C(=O)O`, the Alpha-adrenolytic activity in the assay listed under Rattus norvegicus [1] is on record as 6.15. Further, the Coronary flow in the assay with Canis familiaris [2] was 67. The “Ca2+ antagonism” value in the assay filed under Sus scrofa [3] is 4.85.

Take `C1CCC(NCCC(C2CCCCC2)C2CCCCC2)CC1.Cl`: in the assay filed under Rattus norvegicus [1], the Alpha-adrenolytic activity turned out to be 7.25. The compound further gave a Coronary flow in the assay with Canis familiaris [2] of 130. For the same compound, in the assay listed under Sus scrofa [3], the “Ca2+ antagonism” value stood at 4.85.

In the assay listed under Rattus norvegicus [1], `C1CCC(C(CC2CCCCN2)C2CCCCC2)CC1` (stereo not given) [PERHEXILINE] had an Alpha-adrenolytic activity of 6.7. The compound also yielded a Coronary flow in the assay on Canis familiaris [2] of 37.5. Further, the “Ca2+ antagonism” value in the assay listed under Sus scrofa [3] is reported as 5.2.

As for `C1CCC(NCCCCC(C2CCCCC2)C2CCCCC2)CC1`, the Alpha-adrenolytic activity entry in the assay listed under Rattus norvegicus [5] is given as “Insoluble”. The Coronary flow entry in the assay on Canis familiaris [6] is “Insoluble”. Besides, in the assay filed under Sus scrofa [7], the “Ca2+ antagonism” value is on record as “Insoluble”.

Take `Cc1ccc(C(CNC2CCCCC2)C2CCCCC2)cc1.O=C(O)/C=C\C(=O)O` (stereo not given): the Alpha-adrenolytic activity in the assay listed under Rattus norvegicus [1] worked out at 6.55. The Coronary flow in the assay on Canis familiaris [2] came to 68. Further, the “Ca2+ antagonism” value in the assay listed under Sus scrofa [3] was 6.

Consider `CC(Cc1ccc(O)cc1)NCC(c1ccccc1)C1CCCCC1.O=[N+]([O-])O` (stereo not given), for which the Alpha-adrenolytic activity in the assay listed under Rattus norvegicus [4] amounted to 6.35. Further, in the assay on Canis familiaris [2], the Coronary flow is recorded as 105. Also, the “Ca2+ antagonism” value in the assay listed under Sus scrofa [3] stood at 4.8.

In the case of `CC(CCc1ccccc1)NCCC(C1CCCCC1)C1CCCCC1` (stereo not given), the Alpha-adrenolytic activity entry in the assay filed under Rattus norvegicus [5] is given as “Insoluble”. Moreover, in the assay on Canis familiaris [6], the Coronary flow entry was “Insoluble”. Also, the “Ca2+ antagonism” value in the assay listed under Sus scrofa [7] is given as “Insoluble”.

The compound `COc1ccc(CCNCCC23CC4CC(CC(C4)C2)C3)cc1OC.Cl` showed an Alpha-adrenolytic activity in the assay listed under Rattus norvegicus [4] of 7.35. This compound showed a Coronary flow in the assay with Canis familiaris [2] of 133. In the assay filed under Sus scrofa [3], the “Ca2+ antagonism” value is 4.8.

The record behind these values is ChEMBL document CHEMBL1122077, “Synthesis and cardiovascular activity of a new series of cyclohexylaralkylamine derivatives related to perhexiline” (1982).
